Assay results: ChEMBL document CHEMBL1134859, “Rapid synthesis of triazine inhibitors of inosine monophosphate dehydrogenase” (Bioorg Med Chem Lett, 2002)

Key:
CCRF-CEM = assay: Inhibitory activity against human T-lymphoblast CEM cell line using T cell proliferation assay; format: functional, cell-based
Outline: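 Human T-lymphoblast CEM cells were grown in RPMI 1640 with 10% heat-inactivated FBS and penicillin/streptomycin, then seeded at 3000 cells/well in 0.5% DMSO. Compounds were tested in triplicate from a 10 uM final top concentration in 3-fold serial dilutions. Cells were kept 72 h in humidified 5% CO2.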

[1] = biological target: Inosine-5'-monophosphate dehydrogenase 2 (Homo sapiens, UniProt P12268); assay: Inhibition of human Inosine-5'-monophosphate dehydrogenase 2

COc1cc(Nc2nc(OCc3ccccc3)nc(-c3ccccc3)n2)ccc1-c1cnco1
IC50 (CCRF-CEM): > 1000 nM | IC50 [1]: 32 nM

COc1cc(Nc2nc(-c3ccccc3)nc(N3CCC[C@@H]3CO)n2)ccc1-c1cnco1
IC50 (CCRF-CEM): > 1000 nM | IC50 [1]: 78 nM

COc1cc(Nc2nc(NCCC(=O)O)nc(-c3ccccc3)n2)ccc1-c1cnco1
IC50 (CCRF-CEM): > 1000 nM | IC50 [1]: 130 nM

CNc1nc(Nc2ccc(-c3cnco3)c(OC)c2)nc(-c2cccc(C)c2)n1
IC50 (CCRF-CEM): > 1000 nM | IC50 [1]: 130 nM

CNc1nc(Nc2ccc(-c3cnco3)c(OC)c2)nc(N2CCOCC2)n1
IC50 (CCRF-CEM): > 1000 nM | IC50 [1]: 160 nM

COc1cc(Nc2nc(N)n(-c3ccccc3)n2)ccc1-c1cnco1
IC50 (CCRF-CEM): > 1000 nM

COc1cc(Nc2nc(NCc3ccccc3)nc(-c3ccccc3)n2)ccc1-c1cnco1
IC50 (CCRF-CEM): > 1000 nM | IC50 [1]: 410 nM

CNc1nc(Nc2ccc(-c3cnco3)c(OC)c2)nc(N2CCC[C@H]2CO)n1
IC50 (CCRF-CEM): > 1000 nM | IC50 [1]: 130 nM

CNc1nc(Nc2ccc(-c3cnco3)c(OC)c2)nc(N2CCC[C@H]2COC)n1
IC50 (CCRF-CEM): > 1000 nM | IC50 [1]: 390 nM

COc1cc(Nc2nc(O)nc(-c3ccccc3)n2)ccc1-c1cnco1
IC50 (CCRF-CEM): 5900 nM | IC50 [1]: 18 nM

COc1cc(Nc2nc(-c3ccccc3)nc(N3CCOCC3)n2)ccc1-c1cnco1
IC50 (CCRF-CEM): > 1000 nM | IC50 [1]: 190 nM

CNc1nc(Nc2ccc(-c3cnco3)c(OC)c2)nc(-c2ccccc2)n1
IC50 (CCRF-CEM): > 1000 nM | IC50 [1]: 76 nM

COc1cc(Nc2nc(NCCc3cccnc3)nc(-c3ccccc3)n2)ccc1-c1cnco1
IC50 (CCRF-CEM): 2400 nM | IC50 [1]: 58 nM

COc1cc(Nc2nc(-c3ccccc3)nc(N3CCN(C=O)CC3)n2)ccc1-c1cnco1
IC50 (CCRF-CEM): > 1000 nM | IC50 [1]: 160 nM

CNc1nc(Nc2ccc(-c3cnco3)c(OC)c2)nc(-c2ccccc2C)n1
IC50 (CCRF-CEM): > 1000 nM | IC50 [1]: 310 nM

CNc1nc(Nc2ccc(-c3cnco3)c(OC)c2)nc(N2CCC[C@@H]2CO)n1
IC50 (CCRF-CEM): > 1000 nM | IC50 [1]: 720 nM

COc1cc(Nc2nc(NCCCC(=O)O)nc(-c3ccccc3)n2)ccc1-c1cnco1
IC50 (CCRF-CEM): > 1000 nM | IC50 [1]: 78 nM

COc1cc(Nc2nc(N)nc(-c3ccccc3)n2)ccc1-c1cnco1
IC50 (CCRF-CEM): > 1000 nM | IC50 [1]: 54 nM

CNc1nc(Nc2ccc(-c3cnco3)c(OC)c2)nc(-c2ccco2)n1
IC50 (CCRF-CEM): > 1000 nM | IC50 [1]: 57 nM

CNc1nc(NC)nc(Nc2ccc(-c3cnco3)c(OC)c2)n1
IC50 (CCRF-CEM): > 1000 nM | IC50 [1]: 620 nM

COc1cc(Nc2nc(NCCc3ccccc3)nc(-c3ccccc3)n2)ccc1-c1cnco1
IC50 (CCRF-CEM): > 1000 nM | IC50 [1]: > 1000 nM

CNc1nc(Nc2ccc(-c3cnco3)c(OC)c2)nc(-c2ccc(C)cc2)n1
IC50 (CCRF-CEM): > 1000 nM | IC50 [1]: 170 nM

COc1cc(Nc2nc(-c3ccccc3)nc(N3CCC[C@H]3CO)n2)ccc1-c1cnco1
IC50 (CCRF-CEM): > 1000 nM | IC50 [1]: 72 nM

COC[C@@H]1CCCN1c1nc(Nc2ccc(-c3cnco3)c(OC)c2)nc(-c2ccccc2)n1
IC50 (CCRF-CEM): > 1000 nM | IC50 [1]: 290 nM

COc1cc(Nc2nc(NCC(=O)O)nc(-c3ccccc3)n2)ccc1-c1cnco1
IC50 (CCRF-CEM): > 1000 nM | IC50 [1]: 250 nM

COc1cc(Nc2nc(-c3ccccc3)nc(N(C)C)n2)ccc1-c1cnco1
IC50 (CCRF-CEM): > 1000 nM | IC50 [1]: 270 nM

COc1nc(Nc2ccc(-c3cnco3)c(OC)c2)nc(-c2ccccc2)n1
IC50 (CCRF-CEM): > 1000 nM | IC50 [1]: 41 nM

COc1cc(Nc2nc(-c3ccccc3)nc(N3CCN(C)CC3)n2)ccc1-c1cnco1
IC50 (CCRF-CEM): > 1000 nM | IC50 [1]: 330 nM

COc1cc(Nc2nncc(-c3ccccc3)n2)ccc1-c1cnco1
IC50 (CCRF-CEM): 3500 nM | IC50 [1]: 45 nM

COc1c(C)c2c(c(O)c1C/C=C(\C)CCC(=O)O)C(=O)OC2 [MYCOPHENOLIC ACID]
IC50 (CCRF-CEM): 390 nM
